Hits are enriched below; roughly 1.8% of the tested compounds scored in any of these assays.
Tn6 DDE FP = DD(E)-Tn6 binding inhibition, primary FP screen; P02675; Fibrin DD(E) TRITC-Tn6 fluorescence polarization displacement; inhibition, % at 8.3 µM; 370,000 tested, 0.21% active; AID 720509;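 active = inhibition above a per-campaign cutoff: mean of compounds within control limits plus 3 SD, cut at about 15% in these data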
TCR-CD3 inh = human TCR-CD3 binding inhibition; TAMRA-labeled TCR probe fluorescence, biochemical; inhibition, % at 9.4 µM; 360,000 tested, 0.37% active; AID 651800; in the data active = inhibition above about 19%;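 note: recombinant mutant TCR 2C K166C tagged with TAMRA read by polarization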
HTRA1 inh = inhibitors of human serine peptidase HTRA1; inhibition, % at 5.96 µM; recombinant HTRA1, FP-rhodamine activity-based probe, fluorescence polarization; Q92743; AID 504803; 340,000 tested, 0.5% active; in the data active = inhibition above about 36%
ABHD4 inh = ABHD4 (mouse) inhibition, primary FP screen; inhibition, % at 8.92 µM; purified mABHD4, FP-Rh probe fluorescence polarization; 370,000 tested, 0.54% active; Q8VD66;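 active = inhibition exceeding the mean over every tested compound plus 3 SD, cut at about 30% in these data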
Target sequence (Q8VD66 whole entry, looked up): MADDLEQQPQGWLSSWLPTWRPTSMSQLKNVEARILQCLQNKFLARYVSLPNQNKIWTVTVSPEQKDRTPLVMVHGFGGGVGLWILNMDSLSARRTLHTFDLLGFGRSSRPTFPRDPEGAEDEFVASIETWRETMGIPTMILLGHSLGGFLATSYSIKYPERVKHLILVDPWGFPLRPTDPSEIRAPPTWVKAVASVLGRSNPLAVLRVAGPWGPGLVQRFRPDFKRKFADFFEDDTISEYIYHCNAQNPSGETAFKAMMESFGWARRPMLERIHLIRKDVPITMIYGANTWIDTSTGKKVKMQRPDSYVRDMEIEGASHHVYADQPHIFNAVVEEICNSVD
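assay system = mABHD4 protein | compound dosing = single nominal dose of 8.92 µM, 0.89% DMSO final | read-out basis = percent inhibition of probe binding, normalized to plate controls | schedule = Enzyme–compound pre-incubation 45 min, then probe 60 min, both 25 °C | detection = fluorescence polarization, excitation 525 nm, emission 598 nm, BODIPY TMR filters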
DDE Tn7 FP inh = DD(E)-Tn7 binding inhibition, primary FP screen | P02675 | inhibition, % at 8.3 µM | FP displacement of FITC-Tn7 peptide from fibrin DD(E); 0% = median of compound wells per plate | 370,000 tested, 0.13% active | AID 720508;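 active = inhibition above the mean of compounds falling within the control limits plus 3 SD of them, cut at about 14% in these data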
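assay system = human clot-derived fibrin DD(E) complex | quantity = Fibrin-DD(E) at 2 µM final | timing = 10 min preincubation, 3 h with tracer, room temperature | signal = fluorescence polarization | measure = percent inhibition | benchmarks = high control wells with 10 µM unlabelled Aha-Tn7 peptide (full inhibition) | replicates = singlicate testing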
SIAE primary = human SIAE inhibition, primary screen | Q9HAT2 | SIAE FP-Rh probe binding, fluorescence polarization | inhibition, % at 9.66 µM | 370,000 tested, 0.69% active;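 active = inhibition above a cutoff: mean of compounds within the control limits plus 3 SD of those, cut at about 17% in these data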
mABHD4 conf = ABHD4 (mouse) inhibition, FP confirmation; shares compounds with ABHD4 inh; purified mABHD4, FP-Rh probe fluorescence polarization; inhibition, % at 8.92 µM; 1,800 tested, 55% active; AID 720658;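 active = mean inhibition across replicates above the hit cutoff set in the primary screen, cut at about 30% in these data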
Large screens that a line does not name were inactive (follow-up assays come after a bar, where shown); ! = repeats disagree.

OC(c1ccc(F)c(F)c1)c1nc(-c2ccncc2)cs1 (stereo not drawn)	none (no result: HTRA1 inh)
CN(C)CC(=O)Nc1nc(-c2ccccc2)cs1	none
CC(Sc1nnc(COc2ccc(Cl)cc2)o1)C(=O)Nc1ccc(N2CCOCC2)cc1 (stereo not drawn)	none
NS(=O)(=O)c1ccc(-c2ccc(/C=C3\NC(=S)NC3=O)o2)cc1	ABHD4 inh 38.7 | mABHD4 conf inactive
COc1ccc(S(=O)(=O)N(C(=O)c2ccco2)c2cc3sc(=O)oc3c3ccccc23)cc1	ABHD4 inh 54 | mABHD4 conf 31
CC(C)(C)c1ccc(S(=O)(=O)N2CCCC(C(=O)N3CCN(Cc4ccccc4)CC3)C2)cc1 (stereo not drawn)	none (no result: TCR-CD3 inh, HTRA1 inh)
Oc1cccc2c(NC(=S)Nc3ccc(OC(F)F)cc3)cccc12	ABHD4 inh 33.5 | mABHD4 conf inactive
COc1ccc(C(=O)Oc2cc(OC)cc(OC)c2C(C)=O)cc1	ABHD4 inh 38.1 | mABHD4 conf 41.4
CC(=O)Nc1ccc(C=NNc2ccc(S(=O)(=O)Nc3ccccc3C(=O)O)cc2[N+](=O)[O-])cc1	ABHD4 inh 55 | mABHD4 conf 77
O=C(CSc1nnc(-c2ccccc2)n1-c1ccc(Cl)cc1)c1ccc(Cl)cc1	none (no result: TCR-CD3 inh, HTRA1 inh)
CCOC(=O)c1ccc(N/C=C/C(=O)C(C)(C)C)cc1	none
CC1(C)Cc2c(c(-c3ccco3)[nH]c(=O)c2C#N)CS1	ABHD4 inh 30 | mABHD4 conf inactive
Cc1cc2nc(CCN(C(=S)NCC(C)C)C3CCCC3)[nH]c2cc1C	ABHD4 inh 42 | mABHD4 conf 48
COc1ccc2c(c1)Sc1ccccc1N2	ABHD4 inh 40.5 | mABHD4 conf inactive
O=C(O)CCC(=O)Nc1ccc(N2CCCCCC2)cc1	ABHD4 inh 31.5 | mABHD4 conf inactive
COc1ccc(/C=N/NC(=O)c2nnn(-c3nonc3N)c2-c2cccc(OC)c2)cc1	none
CCN(CC)S(=O)(=O)c1ccc(N2CCCC2)c(C(=O)OCC(=O)Nc2cc(C)on2)c1	ABHD4 inh 45 | mABHD4 conf 61
CCCCNc1c(-c2cccc(SC(C)CC)c2)nc2ccc(Cl)cn12 (stereo not drawn)	none
O=C1C=C(c2ccccc2)C(=O)N1Nc1ccccc1	ABHD4 inh 31 | mABHD4 conf inactive
CN(C(=S)NC(=O)C1CC1)c1ccc(O)cc1	ABHD4 inh 30 | mABHD4 conf inactive
CCOc1cccc(/C=N\NC(=O)c2cnccn2)c1O	none (no result: TCR-CD3 inh, HTRA1 inh)
CCCCOCCCNC(=O)C[C@H]1C(=O)N(Cc2ccc(OC)cc2)C2=CCCC[C@@]21C(=O)OCC	none (no result: TCR-CD3 inh, HTRA1 inh)
Cc1ccc(-c2cc(C(=O)NCCCN3CCOCC3)no2)cc1	none
COC(=O)[C@]12C[C@H](CC(=O)N3CCSCC3)C(=O)N(CCC3=CCCCC3)C1=C[C@H](C1CCCC1)O[C@@H]2C	none (no result: TCR-CD3 inh, HTRA1 inh)
Brc1ccc(-c2csc(N3CCNCC3)n2)cc1	ABHD4 inh 60.8 (no result: TCR-CD3 inh, HTRA1 inh) | mABHD4 conf 75.3
CCn1c2c(n(C(C)=O)c1=O)C[C@@H](c1ccccc1)[C@@H](C)[C@@H](C(=O)N1CCCC1)C2	none (no result: HTRA1 inh)
CC(=O)Nc1cccc(/C(C)=N/Nc2ccc(S(=O)(=O)Nc3ccccc3C(=O)O)cc2[N+](=O)[O-])c1	ABHD4 inh 42 | mABHD4 conf 63
Cc1cccc(NC(=O)CN2C(=O)S/C(=C\c3ccc(O)c([N+](=O)[O-])c3)C2=O)c1	ABHD4 inh 33.5 | mABHD4 conf 60.4
O=C(CSC1=NNC(c2ccccn2)S1)Nc1cccc(Cl)c1 (stereo not drawn)	ABHD4 inh 36 (no result: HTRA1 inh) | mABHD4 conf inactive
CCN(CC(=O)Nc1ccc2c(c1)OCCO2)CC(=O)Nc1ccccc1C(F)(F)F	ABHD4 inh 31.6 | mABHD4 conf inactive
O=S(=O)(c1cccs1)N1CCCc2nc(-c3ccc(F)cc3)ccc21	none (no result: HTRA1 inh)
Cc1ccc(C)c(S(=O)(=O)/N=C2\C=C(NS(=O)(=O)c3ccccc3)C(=O)c3ccccc32)c1	ABHD4 inh 46.5 | mABHD4 conf 57.8
CNC(=O)COC(=O)c1ccc(NC(=O)CC#N)cc1	none
O=Cc1cc(OCc2ccccc2)ccc1[B-](F)(F)F	ABHD4 inh 45.3 | mABHD4 conf 43.3
O=C(NCCCN1CCOCC1)c1sc2cc(F)ccc2c1Cl	none
COc1ccc(CN2CCN(Cc3ccc(C)cc3)CC2)c(OC)c1	none
O=c1c(-c2ccco2)nc2ccccc2n1C(c1ccccc1)c1nc2ccccc2[nH]1 (stereo not drawn)	none (no result: HTRA1 inh)
C[C@@H]1CCCN1c1cccc2c1S(=O)(=O)N1CC[C@@H](C1)O2	none (no result: TCR-CD3 inh, HTRA1 inh)
CC(=O)C1C(=O)c2c(cccc2[N+](=O)[O-])C1=Nc1cccc(Cl)c1 (stereo not drawn)	ABHD4 inh 36 | mABHD4 conf 61
O=C(CC(c1ccccc1)c1ccccc1)Nc1ccc(O)cc1	none
CCC[C@H]1[C@@H](N(C)CC2CCCCC2)CC[C@@]23CCCN2C(=O)CCC[C@@H]13	none (no result: TCR-CD3 inh, HTRA1 inh)
C#CCN(Cc1cccc(F)c1)C(=O)c1nnc2c3cc(F)ccc3n(S(=O)(=O)c3ccc(OC)cc3)c2n1	none (no result: HTRA1 inh)
CCOC(=O)/C(=N\Nc1ccccc1)P(=O)(c1ccccc1)c1ccccc1	ABHD4 inh 30 | mABHD4 conf inactive
COC(=O)C1CCN(C(=O)CCn2nnc(-c3cccs3)n2)CC1	none (no result: TCR-CD3 inh, HTRA1 inh)
O=C(CCc1ccccc1)N/N=C/c1cc(Br)ccc1O	none
Cc1nnc(N/N=C/c2c(O)n(-c3cccc(C(F)(F)F)c3)c(=O)c3ccccc23)[nH]c1=O	none (no result: HTRA1 inh)
CC(=O)Nc1ccc(N2CCN(c3ccc(F)cc3)CC2)cc1	none
Cc1cccc(/N=C/c2c(O)ccc3oc4c(c23)CCCC4)n1	none (no result: Tn6 DDE FP, TCR-CD3 inh, ABHD4 inh, DDE Tn7 FP inh, SIAE primary)
CCN=c1scc(C)n1/N=C/c1cc(Br)c(O)c(Br)c1	ABHD4 inh 55 | mABHD4 conf 66
O=c1[nH]n2c(=O)c3c([nH]c2c1N=Nc1cccc(C(F)(F)F)c1)CCCC3	ABHD4 inh 59 | mABHD4 conf 66
O=C1CCC[C@H]2C[C@H](NCc3cccc(Cl)c3)CC[C@]23CCCN13	none (no result: TCR-CD3 inh, HTRA1 inh)
F[B-](F)(F)c1cc2ccccc2s1	ABHD4 inh 87 | mABHD4 conf 72
COc1cc(O)cc2cc3c(c(O)c12)C(=O)CC(C)(O)O3 (stereo not drawn)	ABHD4 inh 38.1 | mABHD4 conf inactive
O=C(NCCc1ccc(F)cc1)c1cc2ccccn2n1	none (no result: TCR-CD3 inh, HTRA1 inh)
COc1ccc(N2CCN(C(=O)C3CCN(S(=O)(=O)c4ccccc4)CC3)CC2)cc1	none

Screening results: PubChem, The Scripps Research Institute Molecular Screening Center
